Reference: ChEMBL document CHEMBL1147249, “Sunpollenol and five other rearranged 3,4-seco-tirucallane-type triterpenoids from sunflower pollen and their inhibitory effects on Epstein-Barr virus activation” (J Nat Prod, 2003)

Columns and labels:
Assay type in all cases: cell-based
Raji [1] = experiment: Inhibition of 12-O-tetradecanoylphorbol-13-acetate-induced EBV-early antigen activation in human Raji cells assessed as early antigen induction at 1000 molar ratio after 48 hrs by conventional indirect immunofluorescence technique relative to TPA; parameters: scale not given: the % may be the effect or the level left; details: human gammaherpesvirus 4
Summary of the method: (§1)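 Raji cells (1 × 10^6 cells/mL, RPMI-1640 with 10% FBS) were induced with 4 mM n-butyric acid plus […] TPA (20 ng/mL in DMSO). Test compound (32, 16, 3.2, 0.32 nmol in 1 mL) was present for 48 h at 37 °C. EA-positive cells were stained with NPC patient sera and detected by indirect immunofluorescence, at least 500 cells per assay, three repeats. Results are given as percent of butyrate+TPA control.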

Raji [2] = experiment: Inhibition of 12-O-tetradecanoylphorbol-13-acetate-induced EBV-early antigen activation in human Raji cells assessed as early antigen induction at 500 molar ratio after 48 hrs by conventional indirect immunofluorescence technique relative to TPA; parameters: scale not given: the % may be the effect or the level left; details: human gammaherpesvirus 4; summary of the method: as §1
Raji [3] = experiment: Inhibition of 12-O-tetradecanoylphorbol-13-acetate-induced EBV-early antigen activation in human Raji cells assessed as early antigen induction at 100 molar ratio after 48 hrs by conventional indirect immunofluorescence technique relative to TPA; parameters: scale not given: the % may be the effect or the level left; details: human gammaherpesvirus 4; summary of the method: as §1
Raji [4] = experiment: Inhibition of 12-O-tetradecanoylphorbol-13-acetate-induced EBV-early antigen activation in human Raji cells assessed as early antigen induction at 10 molar ratio after 48 hrs by conventional indirect immunofluorescence technique relative to TPA; parameters: scale not given: the % may be the effect or the level left; details: human gammaherpesvirus 4; summary of the method: as §1
[5] = Cytotoxicity against human Raji cells assessed as cell viability at 1000 molar ratio after 48 hrs by trypan blue staining method; details: read-out: Activity
Summary of the method: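 Raji cells (EBV genome-carrying, nonproducer) at 1 × 10^6 cells/mL in RPMI-1640 with 10% FBS were exposed to 4 mM n-butyric acid, […] TPA and test compound at 37 °C in a CO2 incubator. Viability was scored by Trypan Blue staining and given as percent viable Raji cells.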

`C[C@@H](CC[C@@H]1OC1(C)C)[C@@H]1CC[C@]2(C)[C@H]3CC[C@@]4(C(C)(C)O)OCCC[C@H]4[C@]3(C)CC[C@@]12C` gave an Activity (Raji [1]) of 0%, an Activity (Raji [2]) of 27.3% and an Activity (Raji [3]) of 75.9%. It also gave an Activity (Raji [4]) of 97.4% and a viability at 48 h, 1000 molar ratio [5] of 70%.
`C[C@@H](CC[C@@H](O)C(C)(C)O)[C@@H]1CC[C@]2(C)[C@H]3CC[C@@]4(C(C)(C)O)OCCC[C@H]4[C@]3(C)CC[C@@]12C` showed an Activity (Raji [1]) of 0%, an Activity (Raji [2]) of 24.4% and an Activity (Raji [3]) of 72.4%. It also gave an Activity (Raji [4]) of 92.5% and a viability at 48 h, 1000 molar ratio [5] of 70%.
Molecule `CC1=C(/C=C/C(C)=C/C=C/C(C)=C/C=C/C=C(C)/C=C/C=C(C)/C=C/C2=C(C)CCCC2(C)C)C(C)(C)CCC1` has an Activity (Raji [1]) of 8.6% and an Activity (Raji [4]) of 100%.
For `C[C@@H](C/C=C/C(C)(C)O)[C@@H]1CC[C@]2(C)[C@H]3CC[C@@]4(C(C)(C)O)OCCC[C@H]4[C@]3(C)CC[C@@]12C` [(23E)-23-DEHYDRO-25-HYDROXYSUNPOLLENOL], the Activity (Raji [1]) was 0%, the Activity (Raji [2]) was 22% and the Activity (Raji [3]) was 70.6%. For the same molecule, the Activity (Raji [4]) was 90% and the viability at 48 h, 1000 molar ratio [5] was 70%.
`C[C@@H](CC[C@H]1OC1(C)C)[C@@H]1CC[C@]2(C)[C@H]3CC[C@@]4(C(C)(C)O)OCCC[C@H]4[C@]3(C)CC[C@@]12C` [(24R)-24,25-EPOXYSUNPOLLENOL] showed an Activity (Raji [1]) of 0%, an Activity (Raji [2]) of 26.3% and an Activity (Raji [3]) of 72.6%. For the same molecule, the Activity (Raji [4]) was 91.8% and the viability at 48 h, 1000 molar ratio [5] was 60%.
`C[C@@H](CC[C@H](O)C(C)(C)O)[C@@H]1CC[C@]2(C)[C@H]3CC[C@@]4(C(C)(C)O)OCCC[C@H]4[C@]3(C)CC[C@@]12C` [(24S)-24,25-DIHYDROXYSUNPOLLENOL] showed an Activity (Raji [1]) of 0%, an Activity (Raji [2]) of 25.3% and an Activity (Raji [3]) of 73.3%. The Activity (Raji [4]) was 94.2% and the viability at 48 h, 1000 molar ratio [5] was 70%.
For `CC(C)=CCC[C@H](C)[C@@H]1CC[C@]2(C)[C@H]3CC[C@@]4(C(C)(C)O)OCCC[C@H]4[C@]3(C)CC[C@@]12C` [SUNPOLLENOL], the Activity (Raji [1]) was 3.1%, the Activity (Raji [2]) was 30.5% and the Activity (Raji [3]) was 74.3%. It also gave an Activity (Raji [4]) of 96.8% and a viability at 48 h, 1000 molar ratio [5] of 70%.
